Assay results taken from ChEMBL document CHEMBL1782031, “Urea/thiourea derivatives of quinazolinone-lysine conjugates: synthesis and structure-activity relationships of a new series of antimicrobials” (2011).

Assays:
Format in all cases: functional
Settings in all cases: read-out: DIZ
[1] = Antibacterial activity against Xanthomonas campestris pvs. at 10 ug/disc after 24 hrs by disc diffusion method
Procedure, shortened: (§1)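 Disc diffusion assay. Discs were held at 4 °C for 2 h so the compounds could diffuse, then incubated at 28 °C. Inhibition zone diameters were measured in mm after 24 h. Each compound was tested in triplicate.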

[2] = system: Xanthomonas oryzae; test: Antibacterial activity against Xanthomonas oryzae at 10 ug/disc after 24 hrs by disc diffusion method
[3] = system: Bacillus subtilis; test: Antibacterial activity against Bacillus subtilis at 10 ug/disc after 24 hrs by disc diffusion method; procedure, shortened: as §1
[4] = system: Escherichia coli; test: Antibacterial activity against Escherichia coli at 10 ug/disc after 24 hrs by disc diffusion method; procedure, shortened: as §1
[5] = system: Pseudomonas fluorescens; test: Antibacterial activity against Pseudomonas fluorescens at 10 ug/disc after 24 hrs by disc diffusion method; procedure, shortened: as §1

Structure (SMILES)	zone of inhibition at 10 µg/disc [1]	zone of inhibition at 10 µg/disc [2]	zone of inhibition at 10 µg/disc [3]	zone of inhibition at 10 µg/disc [4]	zone of inhibition at 10 µg/disc [5]
COC(=O)[C@H](CCCCNC(=S)Nc1ccc(F)cc1C)NC(=O)CCCc1nc2ccccc2c(=O)[nH]1	30 mm	32 mm	32 mm	33 mm	33 mm
O=C(CCc1nc2ccccc2c(=O)[nH]1)N[C@@H](CCCCNC(=O)Nc1cccc(F)c1)C(=O)O	33 mm	34 mm	35 mm	35 mm	34 mm
CC(C)(C)OC(=O)NCCCC[C@H](NC(=O)CCc1nc2ccccc2c(=O)[nH]1)C(=O)O	13 mm	14 mm	10 mm	11 mm	14 mm
COC(=O)[C@H](CCCCNC(=O)Nc1ccc(Cl)cc1)NC(=O)CCc1nc2ccccc2c(=O)[nH]1	28 mm	29 mm	24 mm	28 mm	29 mm
CS(=O)(=O)NCCCC[C@H](NC(=O)CCCc1nc2ccccc2c(=O)[nH]1)C(=O)O	11 mm	10 mm	12 mm	11 mm	12 mm
COC(=O)[C@H](CCCCNC(C)=O)NC(=O)CCc1nc2ccccc2c(=O)[nH]1	11 mm	12 mm	9 mm	10 mm	12 mm
